Experimental data from ChEMBL document CHEMBL1144441, “Identification of a novel cardenolide (2''-oxovoruscharin) from Calotropis procera and the hemisynthesis of novel derivatives displaying potent in vitro antitumor activities and high in vivo tolerance: structure-activity relationship analyses” (J Med Chem, 2005).

Assays:
[1] = system: Mus musculus; assay: Maximum tolerated dose after intraperitoneal administration in mouse (period of 28 days); not determined; assay type: functional
Procedure, shortened: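 Healthy, non-tumour-bearing B6D2F1 mice given one acute intraperitoneal dose, three mice per dose group, doses 5, 10, 20, 40, 80, 120 and 160 mg/kg. Survival and body weight followed for 28 days after injection. MTD is the highest single dose causing no deaths over the period.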

[2] = system: HCT-15; assay: Concentration required for 50% growth inhibition of human HCT-15 cancer cell lines after 3 days of culture; assay type: functional, cell-based; details: HCT-15, 72 h
Procedure, shortened: (§1)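 MTT overall-growth assay on the five lines. Cells were plated for 24 h at 10 000–40 000 cells/mL, depending on cell type. Nine concentrations from 10^-9 to 10^-5 M in semilog steps were applied for 72 h. Formazan was read at 570 nm against a 630 nm reference, in sextuplicate. IC50 = concentration reducing overall growth by 50% versus untreated control.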

[3] = system: U373 MG; assay: Concentration required for 50% growth inhibition of human U373 cancer cell lines after 3 days of culture; assay type: functional, cell-based, U-373MG ATCC; details: 72 h; procedure, shortened: as §1
[4] = system: A549; assay: Concentration required for 50% growth inhibition of human A549 cancer cell lines after 3 days of culture; assay type: functional, cell-based; details: A549, 72 h; procedure, shortened: as §1
[5] = Concentration required for 50% growth inhibition of human Hs 683 cancer cell lines after 3 days of culture; assay type: functional, cell-based; details: 72 h; procedure, shortened: as §1
[6] = system: LoVo; assay: Concentration required for 50% growth inhibition of human LoVo cancer cell lines after 3 days of culture; assay type: functional, cell-based; details: 72 h; procedure, shortened: as §1

SMILES: CC(=O)CCC(=O)OC[C@]12C[C@H]3OC4(O)[C@@H](O[C@H](C)C[C@@]45NC(=O)CS5)O[C@@H]3C[C@@H]1CC[C@@H]1[C@@H]2CC[C@]2(C)[C@@H](C3=CC(=O)OC3)CC[C@]12CO (stereo partly specified)
- MTD [1]: 20 mg/kg
- IC50 [2]: 3240 nM
- IC50 [3]: 3230 nM
- IC50 [4]: 463 nM
- IC50 [5]: 758 nM
- IC50 [6]: 3000 nM
